We go through 20 compounds from ChEMBL document CHEMBL4145657 (J Med Chem, 2018).

The CL/F is the apparent clearance, not corrected for the fraction that reaches the circulation. In general, Tmax refers to the time at which the peak concentration occurs.

Active and inactive are the calls of the source. The rule behind the calls is not given here.

Series [1] addresses Delta-type opioid receptor (Homo sapiens) (UniProt P41143). The series is described as follows: Agonist activity at human delta opioid receptor expressed in CHO cell membranes at 10 uM incubated for 60 mins by [35S]GTPgammaS binding assay. In kind it is functional. In outline:
(§1)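 CHO cell membranes expressing human κ (20 µg), µ (10 µg) or δ (7 µg) opioid receptor. Test compound at 10 µM final, with 10 µM GDP and 0.1 nM [35S]GTPγS in HEPES pH 7.4 buffer containing NaCl, MgCl2, EDTA, DTT and BSA. Incubated 60 min at 22 °C with shaking, then filtered and counted. Nonspecific binding defined with 10 µM unlabeled GTPγS.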
On the technique in general: GTPγS resists hydrolysis and so accumulates on activated G proteins.

Series [2] addresses Kappa-type opioid receptor (Homo sapiens) (UniProt P41145). The series is described as follows: Agonist activity at human kappa opioid receptor expressed in CHO cell membranes at 10 uM incubated for 60 mins by [35S]GTPgammaS binding assay. In kind it is functional. In short, it runs like this: as §1
For series [3], the target named is Mu-type opioid receptor (Homo sapiens) (UniProt P35372). Briefly: Agonist activity at human mu opioid receptor expressed in CHO cell membranes at 10 uM incubated for 60 mins by [35S]GTPgammaS binding assay. In kind it is functional. In short, it runs like this:
as §1

A short description of series [4]: Half life in Sprague-Dawley rat plasma at 5 mg/kg, sc measured after 1 to 168 hrs post dose by LC/MS-MS method. In kind it is ADME, organism-based. The note with it: in vivo. In outline:
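Male Sprague Dawley rats, 10 weeks old, single subcutaneous 5 mg/kg dose at 1 mL/kg. Cardiac blood went into K3EDTA and was spun to plasma. Brains were homogenized 1:5 in 50:50 ethanol:water. Methanol precipitation used buspirone as internal standard. Analysis was by LC/MS-MS on C8 reverse phase. Parameters were taken from the apparent terminal elimination phase.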

The nature of series [5]: Clearance in Sprague-Dawley rat plasma at 5 mg/kg, sc measured after 1 to 168 hrs post dose by LC/MS-MS method. In kind it is ADME, organism-based. In outline: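 Male Sprague Dawley rats, 10 weeks old, single subcutaneous 5 mg/kg dose at 1 mL/kg. Three rats per timepoint were killed by CO2 at 1, 4, 24, 72 and 168 h. Cardiac blood went into K3EDTA and was spun to plasma. Brains were homogenized 1:5 in 50:50 ethanol:water. Methanol precipitation used buspirone as internal standard. Analysis was by LC/MS-MS on C8 reverse phase. Parameters were taken from the apparent terminal elimination phase.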

Series [6] addresses Delta-type opioid receptor (Homo sapiens) (UniProt P41143). The note with it: CHO.
The target of series [7] is Mu-type opioid receptor (Homo sapiens) (UniProt P35372). The note with it: CHO.
The conditions of series [8]: rat, in vivo, sc, 5 mg/kg.

Mu-type opioid receptor (Homo sapiens), sequence (P35372 whole entry): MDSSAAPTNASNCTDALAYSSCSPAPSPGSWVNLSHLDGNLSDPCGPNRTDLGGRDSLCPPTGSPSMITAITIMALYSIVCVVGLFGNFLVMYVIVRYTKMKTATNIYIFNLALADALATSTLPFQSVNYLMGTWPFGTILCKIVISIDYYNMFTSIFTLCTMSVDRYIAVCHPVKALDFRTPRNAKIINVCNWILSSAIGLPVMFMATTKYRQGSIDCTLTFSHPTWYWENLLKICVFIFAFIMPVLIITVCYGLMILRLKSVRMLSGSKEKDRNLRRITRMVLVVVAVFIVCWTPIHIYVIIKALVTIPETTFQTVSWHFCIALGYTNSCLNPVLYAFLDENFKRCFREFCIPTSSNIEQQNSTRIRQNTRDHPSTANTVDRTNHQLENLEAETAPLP
Kappa-type opioid receptor (Homo sapiens), sequence (P41145 whole entry): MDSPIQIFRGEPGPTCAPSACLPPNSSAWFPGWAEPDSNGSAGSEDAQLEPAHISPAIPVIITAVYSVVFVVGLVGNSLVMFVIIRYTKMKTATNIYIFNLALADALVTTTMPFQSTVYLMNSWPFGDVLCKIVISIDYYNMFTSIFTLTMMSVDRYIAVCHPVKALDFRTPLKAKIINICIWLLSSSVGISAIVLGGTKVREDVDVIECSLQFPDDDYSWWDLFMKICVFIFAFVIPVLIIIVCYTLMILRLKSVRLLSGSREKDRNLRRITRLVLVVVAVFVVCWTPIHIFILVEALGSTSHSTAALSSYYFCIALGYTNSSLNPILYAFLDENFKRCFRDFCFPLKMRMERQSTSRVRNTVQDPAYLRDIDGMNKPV
Delta-type opioid receptor (Homo sapiens), sequence (P41143 whole entry): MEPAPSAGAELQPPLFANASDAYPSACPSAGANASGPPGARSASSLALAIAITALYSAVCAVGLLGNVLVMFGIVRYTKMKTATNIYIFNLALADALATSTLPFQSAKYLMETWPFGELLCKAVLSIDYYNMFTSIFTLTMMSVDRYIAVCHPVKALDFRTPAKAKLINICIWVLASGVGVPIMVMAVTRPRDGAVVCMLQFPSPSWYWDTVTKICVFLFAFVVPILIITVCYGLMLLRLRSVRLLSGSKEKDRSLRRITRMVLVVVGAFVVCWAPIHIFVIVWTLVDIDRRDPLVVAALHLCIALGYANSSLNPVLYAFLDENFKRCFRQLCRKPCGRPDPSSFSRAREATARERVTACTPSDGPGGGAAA

For `CC(C)[C@@H](CC1CCCCCC1)NC(=O)[C@H]1Cc2ccc(O)cc2CN1`, the result in series [1], in series [2] and in series [3] was inactive.
Take `CC(C)[C@@H](CC1CCCC1)NC(=O)[C@@]1(C)Cc2ccc(O)cc2CN1`: the result in series [1], in series [2] and in series [3] was inactive.
Consider `CC(C)[C@@H](CC1CCCCC1)NC(=O)[C@H]1Cc2ccc(F)cc2CN1`, for which the result in series [1], in series [2] and in series [3] was inactive.
As for `O=C(N[C@H](CC1CCCCC1)C1CC1)[C@H]1Cc2ccc(O)cc2CN1`, the outcome in series [1], in series [2] and in series [3] was inactive.
`CC(C)[C@@H](CC1CCCC1)NC(=O)[C@H]1Cc2ccc(O)cc2CN1`: in series [4], the t1/2 came out at 32.1 h. In series [5], this compound showed a CL/F of 7.78 L/h/kg. Further, the outcome in series [1], in series [2] and in series [3] was inactive. Also, the Ke was determined as 1570 nM in series [6] and 344 nM in series [7].
Regarding `O=C(NCCC1CCCCC1)[C@H]1Cc2ccc(O)cc2CN1`, the result in series [1], in series [2] and in series [3] was inactive.
On to `CC(C)[C@@H](CN1CC[C@@](C)(c2cccc(O)c2)[C@@H](C)C1)NC(=O)[C@H]1Cc2ccc(O)cc2CN1` [JDTIC], for which the t1/2 in series [4] came to 28.4 h.
For `CC(C)[C@@H](CC1CCCCC1)NC(=O)[C@H]1Cc2ccccc2CN1`, the result in series [1], in series [2] and in series [3] was inactive.
With `COc1ccc2c(c1)CN[C@@H](C(=O)N[C@H](CC1CCCCC1)C(C)C)C2`, the result in series [1], in series [2] and in series [3] was inactive.
Take `O=C(N[C@H](CC1CCCC1)C1CC1)[C@H]1Cc2ccc(O)cc2CN1`: the outcome in series [1], in series [2] and in series [3] was inactive.
`CC(C)[C@@H](CC1CCCCC1)NC(=O)[C@H]1Cc2ccc(O)cc2CN1C`: the result in series [1], in series [2] and in series [3] was inactive.
As to `O=C(N[C@H](CC1CCCCC1)c1ccccc1)[C@H]1Cc2ccc(O)cc2CN1`, the result in series [1], in series [2] and in series [3] was inactive.
For the compound `CC(C)[C@H](CC1CCCCC1)NC(=O)[C@H]1Cc2ccc(O)cc2CN1`, the outcome in series [1], in series [2] and in series [3] was inactive. In addition, the Ke in series [6] is above 3000 nM.
As for `CC(C)[C@@H](CC1CCCC1)NC(=O)[C@H]1Cc2ccc(C(N)=O)cc2CN1`, the outcome in series [1], in series [2] and in series [3] was inactive.
With `CC(C)[C@@H](CC1CCC1)NC(=O)[C@H]1Cc2ccc(O)cc2CN1`, the outcome in series [1], in series [2] and in series [3] was inactive.
Regarding `CC(C)[C@@H](CC1CCCCC1)NC(=O)[C@H]1Cc2ccc(O)cc2CN1`, the t1/2 in series [4] amounted to 34.2 h. The CL/F in series [5] was 5.92 L/h/kg. The outcome in series [1], in series [2] and in series [3] was inactive. Further, the Tmax in series [8] was determined as 1 h.
In the case of `CC(C)[C@@H](CC1CCCCC1)NC(=O)[C@@H]1Cc2ccc(O)cc2CN1`, the outcome in series [1], in series [2] and in series [3] was inactive. The compound further came in with a Ke in series [6] above 3000 nM.
Consider `CC(C)[C@H](CC1CCCCC1)NC(=O)[C@@H]1Cc2ccc(O)cc2CN1`, for which the outcome in series [1], in series [2] and in series [3] was inactive. Besides, the Ke in series [6] is above 3000 nM.
In series [5], `CC(C)[C@@H](CC1CCCCC1)NC(=O)[C@H]1Cc2ccc(C(N)=O)cc2CN1` showed a CL/F of 4.27 L/h/kg. For the same compound, the outcome in series [1], in series [2] and in series [3] was inactive.
Consider `CC1CCC(C[C@@H](NC(=O)[C@H]2Cc3ccc(O)cc3CN2)C(C)C)CC1` (some centres undefined), for which the outcome in series [1], in series [2] and in series [3] was inactive.
